# According to article PMC3349182 (British Journal of Cancer, 2012):
# Entries after “also recorded” stand apart in the source; their conditions may differ.
# Key:
# [1] = test system: patients with advanced, refractory solid tumours; assay: Phase I dose escalation: toxicity; type: in vivo, human; conditions: treatment-related
# Procedure, shortened: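 Oral dosing was once daily in 28-day cycles, escalating by an accelerated design from 0.2 mg/day. Toxicity was graded by NCI CTC v3.0. During cycle 1, patients had weekly examination, blood pressure, full blood count, biochemistry and urinalysis, plus ECGs on days 1 and 8. DLT covered drug-related toxicity in cycle 1: grade ⩾3 toxicity, repeated grade 2 toxicity needing dose reduction, or <75% of planned dose given. The MTD was the highest dose with ≤1/6 patients having a DLT, and 12 more patients were treated at the MTD.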
# [2] = Plasma pharmacokinetics of E7080; type: in vivo, human
# Procedure, shortened: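 Patients took oral drug once daily after an overnight fast. Blood and urine were sampled after a single dose and after multiple dosing. Drug concentrations were measured by LC-MS/MS. tmax, Cmax, AUC0-24, AUC0-∞, AUC0-τ, t½, CL/F and V/F were calculated. Terminal-phase parameters were omitted where too few terminal data points were available.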
structure (smiles),measurement,setting,value
COc1cc2nccc(Oc3ccc(NC(=O)NC4CC4)c(Cl)c3)c2cc1C(N)=O [E7080],"Constipation (all grades), n patients",[1]; 0.2–6.4 mg (n=21),2
same,"Diarrhoea (all grades), n patients",[1]; 0.2–6.4 mg (n=21),4
same,"Dry skin (all grades), % of patients",[1]; 0.2–6.4 mg (n=21),5%
same,"Dry skin (all grades), n patients",[1]; 0.2–6.4 mg (n=21),1
same,"Dysphonia (all grades), % of patients",[1]; 0.2–6.4 mg (n=21),0%
same,"Dysphonia (all grades), n patients",[1]; 0.2–6.4 mg (n=21),0
same,"Fatigue (all grades), % of patients",[1]; 0.2–6.4 mg (n=21),10%
same,"Fatigue (all grades), n patients",[1]; 0.2–6.4 mg (n=21),2
same,"Headache (all grades), % of patients",[1]; 0.2–6.4 mg (n=21),0%
same,"Headache (all grades), n patients",[1]; 0.2–6.4 mg (n=21),0
same,"Hypertension (all grades), % of patients",[1]; 0.2–6.4 mg (n=21),10%
same,"Hypertension (all grades), n patients",[1]; 0.2–6.4 mg (n=21),2
same,"Hypertension Grade 1, % of patients",[1]; 0.2–6.4 mg (n=21),5%
same,"Hypertension Grade 1, n patients",[1]; 0.2–6.4 mg (n=21),1
same,"Hypertension Grade 2, % of patients",[1]; 0.2–6.4 mg (n=21),0%
same,"Hypertension Grade 2, n patients",[1]; 0.2–6.4 mg (n=21),0
same,"Hypertension Grade 3, % of patients",[1]; 0.2–6.4 mg (n=21),5%
same,"Hypertension Grade 3, n patients",[1]; 0.2–6.4 mg (n=21),1
same,"Lethargy (all grades), % of patients",[1]; 0.2–6.4 mg (n=21),14%
same,"Lethargy (all grades), n patients",[1]; 0.2–6.4 mg (n=21),3
same,"Nausea (all grades), % of patients",[1]; 0.2–6.4 mg (n=21),38%
same,"Nausea (all grades), n patients",[1]; 0.2–6.4 mg (n=21),8
same,"Proteinuria (all grades), % of patients",[1]; 0.2–6.4 mg (n=21),14%
same,"Proteinuria (all grades), n patients",[1]; 0.2–6.4 mg (n=21),3
same,"Proteinuria Grade 1, % of patients",[1]; 0.2–6.4 mg (n=21),0%
same,"Proteinuria Grade 1, n patients",[1]; 0.2–6.4 mg (n=21),0
same,"Proteinuria Grade 2, % of patients",[1]; 0.2–6.4 mg (n=21),14%
same,"Proteinuria Grade 2, n patients",[1]; 0.2–6.4 mg (n=21),3
same,"Proteinuria Grade 3, % of patients",[1]; 0.2–6.4 mg (n=21),0%
same,"Proteinuria Grade 3, n patients",[1]; 0.2–6.4 mg (n=21),0
same,"Stomatitis (all grades), % of patients",[1]; 0.2–6.4 mg (n=21),5%
same,"Stomatitis (all grades), n patients",[1]; 0.2–6.4 mg (n=21),1
same,"Vomiting (all grades), n patients",[1]; 0.2–6.4 mg (n=21),7
same,"Abdominal pain (all grades), % of patients",[1]; 12–20 mg (n=30),7%
same,"Abdominal pain (all grades), n patients",[1]; 12–20 mg (n=30),2
same,"Anorexia (all grades), % of patients",[1]; 12–20 mg (n=30),17%
same,"Anorexia (all grades), n patients",[1]; 12–20 mg (n=30),5
same,"Constipation (all grades), % of patients",[1]; 12–20 mg (n=30),10%
same,"Constipation (all grades), n patients",[1]; 12–20 mg (n=30),3
same,"Diarrhoea (all grades), n patients",[1]; 12–20 mg (n=30),8
same,"Dry skin (all grades), % of patients",[1]; 12–20 mg (n=30),10%
same,"Dry skin (all grades), n patients",[1]; 12–20 mg (n=30),3
same,"Dysphonia (all grades), % of patients",[1]; 12–20 mg (n=30),13%
same,"Dysphonia (all grades), n patients",[1]; 12–20 mg (n=30),4
same,"Fatigue (all grades), % of patients",[1]; 12–20 mg (n=30),23%
same,"Fatigue (all grades), n patients",[1]; 12–20 mg (n=30),7
same,"Headache (all grades), % of patients",[1]; 12–20 mg (n=30),7%
same,"Headache (all grades), n patients",[1]; 12–20 mg (n=30),2
same,"Hypertension (all grades), % of patients",[1]; 12–20 mg (n=30),40%
same,"Hypertension (all grades), n patients",[1]; 12–20 mg (n=30),12
same,"Hypertension Grade 1, % of patients",[1]; 12–20 mg (n=30),7%
same,"Hypertension Grade 1, n patients",[1]; 12–20 mg (n=30),2
same,"Hypertension Grade 2, % of patients",[1]; 12–20 mg (n=30),23%
same,"Hypertension Grade 2, n patients",[1]; 12–20 mg (n=30),7
same,"Hypertension Grade 3, % of patients",[1]; 12–20 mg (n=30),10%
same,"Hypertension Grade 3, n patients",[1]; 12–20 mg (n=30),3
same,"Lethargy (all grades), % of patients",[1]; 12–20 mg (n=30),17%
same,"Lethargy (all grades), n patients",[1]; 12–20 mg (n=30),5
same,"Nausea (all grades), % of patients",[1]; 12–20 mg (n=30),17%
same,"Nausea (all grades), n patients",[1]; 12–20 mg (n=30),5
same,"Proteinuria (all grades), n patients",[1]; 12–20 mg (n=30),8
same,"Proteinuria Grade 1, % of patients",[1]; 12–20 mg (n=30),0%
same,"Proteinuria Grade 1, n patients",[1]; 12–20 mg (n=30),0
same,"Proteinuria Grade 2, % of patients",[1]; 12–20 mg (n=30),20%
same,"Proteinuria Grade 3, % of patients",[1]; 12–20 mg (n=30),7%
same,"Proteinuria Grade 3, n patients",[1]; 12–20 mg (n=30),2
same,"Stomatitis (all grades), % of patients",[1]; 12–20 mg (n=30),20%
same,"Vomiting (all grades), % of patients",[1]; 12–20 mg (n=30),10%
same,"Vomiting (all grades), n patients",[1]; 12–20 mg (n=30),3
same,"Abdominal pain (all grades), % of patients",[1]; Total (n=82),11%
same,"Abdominal pain (all grades), n patients",[1]; Total (n=82),9
same,"Anorexia (all grades), % of patients",[1]; Total (n=82),17%
same,"Anorexia (all grades), n patients",[1]; Total (n=82),14
same,"Constipation (all grades), % of patients",[1]; Total (n=82),17%
same,"Constipation (all grades), n patients",[1]; Total (n=82),14
same,"Diarrhoea (all grades), n patients",[1]; Total (n=82),28
same,"Dry skin (all grades), % of patients",[1]; Total (n=82),20%
same,"Dry skin (all grades), n patients",[1]; Total (n=82),16
same,"Dysphonia (all grades), % of patients",[1]; Total (n=82),22%
same,"Dysphonia (all grades), n patients",[1]; Total (n=82),18
same,"Fatigue (all grades), % of patients",[1]; Total (n=82),18%
same,"Fatigue (all grades), n patients",[1]; Total (n=82),15
same,"Headache (all grades), % of patients",[1]; Total (n=82),13%
same,"Headache (all grades), n patients",[1]; Total (n=82),11
same,"Hypertension (all grades), % of patients",[1]; Total (n=82),40%
same,"Hypertension Grade 1, % of patients",[1]; Total (n=82),7%
same,"Hypertension Grade 2, % of patients",[1]; Total (n=82),22%
same,"Hypertension Grade 2, n patients",[1]; Total (n=82),18
same,"Hypertension Grade 3, % of patients",[1]; Total (n=82),11%
same,"Lethargy (all grades), % of patients",[1]; Total (n=82),23%
same,"Nausea (all grades), % of patients",[1]; Total (n=82),37%
same,"Proteinuria (all grades), % of patients",[1]; Total (n=82),26%
same,"Proteinuria (all grades), n patients",[1]; Total (n=82),21
same,"Proteinuria Grade 1, % of patients",[1]; Total (n=82),0%
same,"Proteinuria Grade 1, n patients",[1]; Total (n=82),0
same,"Proteinuria Grade 2, % of patients",[1]; Total (n=82),18%
same,"Proteinuria Grade 2, n patients",[1]; Total (n=82),15
same,"Proteinuria Grade 3, % of patients",[1]; Total (n=82),7%
same,"Stomatitis (all grades), % of patients",[1]; Total (n=82),32%
same,"Stomatitis (all grades), n patients",[1]; Total (n=82),26
same,"Vomiting (all grades), % of patients",[1]; Total (n=82),23%
same,Dose dependence of exposure and Cmax,[2]; 0.2 to 32 mg,dose-linear kinetics; also recorded: increased linearly with increasing dose
same,Accumulation after multiple dosing,"[2]; after 4 weeks' administration, once daily",no drug accumulation
same,Time to maximum concentrations,[2]; after a single dose,≤ 3 h
